The species entered for assay [1] is Oryctolagus cuniculus. As to the kind of experiment: The compound was tested for functional activity by measuring the contraction of saphenous vein from New Zealand white rabbit.
The species entered for assay [2] is Oryctolagus cuniculus. As to the kind of experiment: Maximum vein contraction obtained relative to 5-hydroxytryptamine. The assay is classed as functional.
Assay [3] deals with 5-hydroxytryptamine receptor 1D (Homo sapiens, UniProt P28221). The assay is described as follows: Binding affinity to recombinant human 5-hydroxytryptamine 1D receptor alpha. The method in brief: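 Binding to the cloned human receptor subtype. Values are Ki, given as the mean of one or two independent experiments, each run in duplicate.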
Chain of 5-hydroxytryptamine receptor 1D (P28221 whole entry): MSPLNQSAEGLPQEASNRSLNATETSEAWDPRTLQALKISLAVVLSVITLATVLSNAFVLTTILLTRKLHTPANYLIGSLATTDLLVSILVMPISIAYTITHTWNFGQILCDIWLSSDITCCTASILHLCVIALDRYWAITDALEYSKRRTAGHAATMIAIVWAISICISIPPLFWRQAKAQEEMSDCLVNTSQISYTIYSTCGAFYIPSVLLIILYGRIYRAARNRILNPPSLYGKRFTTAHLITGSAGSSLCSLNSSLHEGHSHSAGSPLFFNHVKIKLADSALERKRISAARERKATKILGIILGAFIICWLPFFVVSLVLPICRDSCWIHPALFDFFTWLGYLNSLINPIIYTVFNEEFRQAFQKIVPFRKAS

As usually defined, the Ki is a measure of affinity in units of concentration, obtained from inhibition or displacement. In the assay listed under Oryctolagus cuniculus [1], `NCCc1c[nH]c2ccc(OCCCCC(=O)N3CCN(c4ccc(N)cc4)CC3)cc12` returned a pD2 of 7.05. In addition, the Rel max in the assay filed under Oryctolagus cuniculus [2] was found to be 0.73. Besides, the Ki in assay [3] was determined as 1.4 nM.
The corresponding values for `CS(=O)(=O)NCc1ccc(N2CCN(C(=O)COc3ccc4[nH]cc(CCN)c4c3)CC2)cc1` are 6.92, 0.88 and 1 nM.
In the assay filed under Oryctolagus cuniculus [1], `N#Cc1ccccc1N1CCN(C(=O)COc2ccc3[nH]cc(CCN)c3c2)CC1` had a pD2 of 7.42. Moreover, the Rel max in the assay listed under Oryctolagus cuniculus [2] is 1.22. Further, the Ki in assay [3] stood at 0.92 nM.
The compound `Cc1ccccc1N1CCN(C(=O)COc2ccc3[nH]cc(CCN)c3c2)CC1` showed a pD2 in the assay listed under Oryctolagus cuniculus [1] of 5.86. Further, the Rel max in the assay filed under Oryctolagus cuniculus [2] was found to be 1.01.
For `NCCc1c[nH]c2ccc(OCCCC(=O)N3CCN(c4ccc([N+](=O)[O-])cc4)CC3)cc12`, the pD2 in the assay filed under Oryctolagus cuniculus [1] is 6.91. Further, in the assay listed under Oryctolagus cuniculus [2], the Rel max is recorded as 1.06. Further, the Ki in assay [3] stood at 1.2 nM.
The corresponding values for `CN(C)S(=O)(=O)Nc1ccc(N2CCN(C(=O)COc3ccc4[nH]cc(CCN)c4c3)CC2)cc1.Cl.O` are 7.2, 0.96 and 0.26 nM.
The corresponding values for `CS(=O)(=O)NCc1ccccc1N1CCN(C(=O)COc2ccc3[nH]cc(CCN)c3c2)CC1` are 6, 0.93 and 1.8 nM.
In the assay filed under Oryctolagus cuniculus [1], `NCCc1c[nH]c2ccc(OCCCCCC(=O)N3CCN(c4ccc(N)cc4)CC3)cc12` returned a pD2 of 8.09. For the same compound, the Rel max in the assay filed under Oryctolagus cuniculus [2] was 0.79. For the same compound, in assay [3], the Ki is 0.38 nM.
For `NCCc1c[nH]c2ccc(OCCCCCC(=O)N3CCN(c4ccc([N+](=O)[O-])cc4)CC3)cc12`, the pD2 in the assay listed under Oryctolagus cuniculus [1] is 7. Also, the Rel max in the assay listed under Oryctolagus cuniculus [2] turned out to be 0.73. Also, the Ki in assay [3] is 0.34 nM.
The corresponding values for `NCCc1c[nH]c2ccc(OCC(=O)N3CCN(c4ccc(CN)cc4)CC3)cc12` are 6.8, 0.92 and 0.93 nM.
On the same counts, the results for `CS(=O)(=O)Nc1ccc(N2CCN(C(=O)COc3ccc4[nH]cc(CCN)c4c3)CC2)cc1` are 7.62, 1.21 and 0.56 nM.
Compound `CNS(=O)(=O)Cc1ccc2[nH]cc(CCN(C)C)c2c1` had a pD2 in the assay filed under Oryctolagus cuniculus [1] of 5.75. Also, in the assay listed under Oryctolagus cuniculus [2], the Rel max is on record as 1.26.
In turn, `NCCc1c[nH]c2ccc(OCCCCC(=O)N3CCN(c4ccc([N+](=O)[O-])cc4)CC3)cc12` returned a pD2 in the assay filed under Oryctolagus cuniculus [1] of 6.74. In the assay filed under Oryctolagus cuniculus [2], this compound had a Rel max of 0.71. The inhibition constant Ki in assay [3] amounted to 2.5 nM.
In the assay listed under Oryctolagus cuniculus [1], `CS(=O)(=O)Nc1ccc(N2CCN(C(=O)CCCCCOc3ccc4[nH]cc(CCN)c4c3)CC2)cc1` had a pD2 of 8.33. Also, the Rel max in the assay listed under Oryctolagus cuniculus [2] is 1.05.
For the compound `CC(=O)Nc1ccc(N2CCN(C(=O)COc3ccc4[nH]cc(CCN)c4c3)CC2)cc1`, in the assay listed under Oryctolagus cuniculus [1], the pD2 was 6.67. In the assay listed under Oryctolagus cuniculus [2], this compound showed a Rel max of 1.01.
In the assay filed under Oryctolagus cuniculus [1], `NCCc1c[nH]c2ccc(OCC(=O)N3CCN(c4ccccc4CN)CC3)cc12` displayed a pD2 of 6.52. The Rel max in the assay listed under Oryctolagus cuniculus [2] came to 0.9. In assay [3], the Ki amounted to 6.9 nM.
As for `NCCc1c[nH]c2ccc(OCC(=O)N3CCN(c4ccccc4[N+](=O)[O-])CC3)cc12`, the pD2 in the assay listed under Oryctolagus cuniculus [1] is on record as 6.33. The compound also yielded a Rel max in the assay filed under Oryctolagus cuniculus [2] of 0.87. Besides, in assay [3], the Ki is 0.58 nM.
The corresponding values for `NCCc1c[nH]c2ccc(OCC(=O)N3CCN(c4ccc(N)cc4)CC3)cc12` are 6.88, 0.83 and 2.92 nM.
On the same counts, the results for `NCCc1c[nH]c2ccc(OCC(=O)N3CCN(c4ccc(NC(=O)c5ccccc5)cc4)CC3)cc12` are 7.31, 0.9 and 1.7 nM.
On the same counts, the results for `NCCc1c[nH]c2ccc(OCC(=O)N3CCN(c4ccc([N+](=O)[O-])cc4)CC3)cc12` are 6.12, 0.52 and 0.42 nM.
`NCCc1c[nH]c2ccc(OCC(=O)N3CCN(c4ccccc4)CC3)cc12` yielded a pD2 in the assay filed under Oryctolagus cuniculus [1] of 7.63. Moreover, the Rel max in the assay filed under Oryctolagus cuniculus [2] was found to be 0.68. In assay [3], the Ki is 1.2 nM.
With `CN(C)CCc1c[nH]c2ccc(Cn3cncn3)cc12` [RIZATRIPTAN], the pD2 in the assay filed under Oryctolagus cuniculus [1] is on record as 6.15. The compound also registered a Rel max in the assay filed under Oryctolagus cuniculus [2] of 1.42.
On to `NCCc1c[nH]c2ccc(O)cc12` [SEROTONIN], for which the Rel max in the assay listed under Oryctolagus cuniculus [2] is given as 1.
The compound `CN(C)CCc1c[nH]c2ccc(C[C@H]3COC(=O)N3)cc12` [ZOLMITRIPTAN] yielded a pD2 in the assay listed under Oryctolagus cuniculus [1] of 6.13. The compound also came in with a Rel max in the assay filed under Oryctolagus cuniculus [2] of 1.48. In addition, the Ki in assay [3] is 0.92 nM.
